# Screens (PubChem)
# This is a sample that favours compounds with a hit; in the whole collection about 2.6% have one here.
# b-catenin transl – beta-catenin nuclear translocation modulation; HeLa beta-catenin nuclear translocation, immunofluorescence imaging; nuclear translocation activity, % at 5 µM; hit rate 0.3% among 190,000;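 active = nuclear translocation activity above 50% at 5 µM, with a well cell count of 50 or more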;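 also: per-cell ratio of nuclear to cytoplasmic median beta-catenin stain intensity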
#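 Test system: human HeLa cells, endogenous beta-catenin. Times: 24 h compound exposure, 37°C. Measured by: beta-catenin immunofluorescence imaging with DAPI.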
# NPY-Y2 PAM-ag – potentiators or agonists of human neuropeptide Y receptor Y2; P49146; cells expressing NPY-Y2, potentiator/agonist read-out; activation, % at 3.6 µM; hit rate 0.45% among 220,000; AID 1359; in the data active = activation above about 27%;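 also: cells stimulated with NPY near EC25 plus isoproterenol at EC100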
# NPY Y2 blocker – blocks the human neuropeptide Y Y2 receptor; NPY-Y2 expressing cells, antagonist mode; hit rate 0.99% among 140,000; inhibition, % at 2.7 µM; P49146; in the data active = inhibition above about 17%
# NPY Y1 blocker – NPY-Y1 (human) receptor antagonism. HEK293-CNG Y1 cells, membrane potential fluorescence; NPY at EC95, then isoproterenol. inhibition, % at 3.6 µM. hit rate 1% among 200,000. AID 1040;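 active = inhibition above the campaign mean inhibition of all tested compounds plus 3 SD, cut at about 20% in these data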
# Target sequence (P25929 whole entry, looked up): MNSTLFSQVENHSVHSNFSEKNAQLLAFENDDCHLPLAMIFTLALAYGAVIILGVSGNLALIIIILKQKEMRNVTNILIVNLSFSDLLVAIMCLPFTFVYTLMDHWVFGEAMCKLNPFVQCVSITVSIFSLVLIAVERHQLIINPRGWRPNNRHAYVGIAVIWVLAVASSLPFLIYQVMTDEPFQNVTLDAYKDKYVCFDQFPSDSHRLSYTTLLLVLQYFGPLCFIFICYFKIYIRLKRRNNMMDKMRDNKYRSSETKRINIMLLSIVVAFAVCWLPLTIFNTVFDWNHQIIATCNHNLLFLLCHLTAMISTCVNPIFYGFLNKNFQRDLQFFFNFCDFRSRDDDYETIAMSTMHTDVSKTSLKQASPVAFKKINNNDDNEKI
#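 Assay system: HEK293 Y1/CNG channel cell line; Doses: single compound dose of 3.6 µM, 0.4% DMSO; Timing: dye 3 h, compound 60 min room temperature, stimulation 45 min; Technique: Membrane-potential fluorescent dye readout; Measure: % inhibition of NPY effect.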
# NPY-Y1 PAM-ag – human NPY-Y1 potentiation or agonism, primary screen; NPY-Y1 expressing cells, potentiator/agonist activation; activation, % at 3.6 µM; hit rate 0.37% among 220,000; in the data active = activation above about 33%, passing the limit was not always enough;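 also: cells stimulated with NPY at EC10 then isoproterenol at EC100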
# MT stabilizer – microtubule stabilizers in HeLa cells | HeLa tubulin immunostaining HCS, 24 h; share of cells brighter than vehicle mean+2SD | % tubulin-high responders, % at 10 µM | hit rate 0.83% among 200,000;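 active = plate Z-score above 3 for both tubulin-high and condensed-nucleus cell shares, with cell loss under 80%, at 10 µM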;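 also: anti alpha tubulin signal scored within the nucleus-defined area of each cell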
# A number is an active result; n = inactive; x = no result given.
SMILES,b-catenin transl,NPY-Y2 PAM-ag,NPY Y2 blocker,NPY Y1 blocker,NPY-Y1 PAM-ag,MT stabilizer
O=C(NC1CCCC1)C(c1ccccc1)N(Cc1ccc2c(c1)OCO2)C(=O)Cc1cccs1 (centres undefined),n,n,21,23,n,n
CCOC(=O)CSc1nc2c(sc3ccc([N+](=O)[O-])cc32)c(=O)n1Cc1ccco1,n,n,n,n,n,n
Cc1ccc(COc2ccc(Br)cc2/C=N/O)cc1,n,n,n,n,n,n
CCCOCCOC(=O)c1[nH]c2c(c1C)C(=O)CC(c1cc(OC)ccc1OC)C2 (centres undefined),n,n,31,35,n,11
COc1ccc(-c2ccc(CO)o2)cc1N,n,n,x,n,n,n
Cc1ccc(N=Cc2cc3c(cc2O)OC(N)=C(C#N)C3c2ccccc2)cc1 (centres undefined),n,n,n,n,n,n
Cc1ccc(-c2cc(C(=O)N/N=C/c3c(C)nn(-c4ccccc4)c3C)[nH]n2)cc1,102,n,n,n,n,n
O=C(CCn1cnc(-c2ccccc2)c1-c1ccccc1)N/N=C/c1ccccc1O,n,n,n,n,n,n
Cc1noc(C)c1COc1cccc(C(=O)OC(C)C(=O)Nc2ccc3c(c2)OCO3)c1 (centres undefined),95,n,n,n,n,26
COc1cc2c(cc1OC)CN(C(=O)/C=C/c1cccs1)CC2,120.1,n,x,x,n,x
Cc1ccc(CCC(=O)Nc2ncc(Cc3cccc(Cl)c3Cl)s2)o1,99.8,n,n,n,n,n
CCCNC(=O)COc1ccc(S(=O)(=O)Nc2ccc(C)cc2)cc1,n,n,n,n,n,n
Nc1nc(Nc2ccccc2)nc(NCc2ccccc2)c1[N+](=O)[O-],n,n,x,x,n,x
CCOc1ccccc1NC(=O)Cn1nnc(C(=O)NCc2ccco2)c1N,x,n,n,n,n,25
Cc1ccc(C(=O)C(C)OC(=O)C2CC(=O)N(C3CCCCC3)C2)cc1 (centres undefined),n,n,n,n,n,n
CCn1c(=O)cc(SCC(=O)N2CCN(c3ccccn3)CC2)c2ccccc21,x,n,n,n,n,n
c1ccc(-c2nnc(CN3CCN(c4ccccc4)CC3)o2)cc1,n,n,x,n,n,n
O=C(CN1CCN(S(=O)(=O)c2ccccc2)CC1)Nc1ccc2c(c1)CCC2,n,n,n,n,n,n
Fc1cccc(C2CCCCN2Cc2nc(C3CC3)no2)c1 (centres undefined),n,n,x,n,n,x
CC(C(=O)Nc1ccc(F)c(F)c1F)N(C)CC(=O)Nc1ccccc1Br (centres undefined),n,n,n,n,n,n
N#C/C(C(=O)NCCc1ccccc1)=C1/N=C(NC(=O)c2cccs2)c2ccccc21,n,n,n,n,n,11.7
O=C1c2ccccc2NC(c2cccc(O)c2)N1NS(=O)(=O)c1ccccc1 (centres undefined),n,n,x,n,n,n
CCCCOc1ccc(/C=C/C2=CC(C)(C)NC(=S)N2)cc1OCC,n,n,x,n,n,n
CC1=C(C#N)c2nc(N)c(C#N)c(C)c2/C1=C\c1ccc(OCC(=O)O)c(Cl)c1,n,n,x,x,n,x
COc1ccc(/C=N/NC(=O)CCn2cnc(-c3ccccc3)c2-c2ccccc2)cc1,60,n,n,n,n,n
SMILES,b-catenin transl,NPY-Y2 PAM-ag,NPY Y2 blocker,NPY Y1 blocker,NPY-Y1 PAM-ag,MT stabilizer
Cc1ccc(Cl)cc1N1CCN(CC(=O)Nc2ccc(CN3CCCCC3)cc2)CC1,n,n,n,35.7,n,n
N=C1C(c2nc3ccccc3c(=O)[nH]2)=C(O)CN1c1ccccc1,x,n,n,n,n,42
COc1ccc2nc(SCC(=O)N3CC(=O)Nc4ccccc43)c(C#N)cc2c1,x,n,n,n,n,27
COc1ccc(C(CC(=O)O)NC(=O)c2ccccc2)cc1OC (centres undefined),x,n,n,n,n,n
Cc1ccc(C(=O)Oc2ccccc2N2C(=O)C3C4CCC(C4)C3C2=O)cc1 (centres undefined),n,n,n,n,n,n
CC(C)C(=O)N1CCN(c2ccccc2NC(=O)Cc2ccc(Cl)cc2)CC1,n,n,20.4,43.5,n,n
Cc1n[nH]c(=S)n1/N=C/c1ccccc1OCc1ccc(Cl)cc1,n,n,87.5,28.0,n,n
